Measured values published in ChEMBL document CHEMBL1240389, “In vitro and in vivo activities of the novel anticytomegalovirus compound AIC246” (Antimicrob Agents Chemother, 2010).
The source made the active and inactive calls. The calls are words filed in the database; no cut-off is given here.

Key:
[1] = test system: Human betaherpesvirus 5; test: Antiviral activity against human cytomegalovirus isolate E16415S infected in NHDF assessed as inhibition of virus-induced cytopathic effect after 6 to 7 days by giemsa staining; format: functional, organism-based; conditions: Human betaherpesvirus 5, isolate E16415S
Outline: (§1)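 Cell-associated virus (infected NHDF cells) used as inoculum, at MOI 0.001 to 0.002, mixed with uninfected NHDF (1 × 10⁴ to 3 × 10⁴ cells/well). Compound was added in 2-fold serial dilutions, final 250 to 0.00005 μM, in duplicates. Incubation was 6 to 7 days at 37°C, followed by Giemsa/formalin staining and visual CPE scoring. EC₅₀ is 50% CPE inhibition versus untreated infected control; at least two independent experiments.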

[2] = test system: Human herpesvirus 5 strain AD169; test: Antiviral activity against ganciclovir-resistant human cytomegalovirus AD169 UL97 M460I infected in NHDF assessed as inhibition of virus-induced cytopathic effect after 6 to 7 days by giemsa staining; format: functional, organism-based; conditions: Human betaherpesvirus 5, UL97 M460I
Outline: (§2)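 NHDF cells (1 × 10⁴/well) mixed with cell-free virus (MOI 0.03) or with infected-cell suspension (MOI 0.001 to 0.002). Compound was added from DMSO stocks in 2-fold serial dilutions, final 250 to 0.00005 μM, in duplicates. Plates were incubated 6 to 7 days at 37°C or until 100% CPE in virus control, then fixed and stained with Giemsa/formalin and scored microscopically. EC₅₀ is 50% CPE inhibition versus untreated infected control.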

[3] = test system: Human betaherpesvirus 5; test: Antiviral activity against human cytomegalovirus isolate 472 infected in NHDF assessed as inhibition of virus-induced cytopathic effect after 6 to 7 days by giemsa staining; format: functional, organism-based; conditions: Human betaherpesvirus 5, isolate 472, NHDF; outline: as §2
[4] = test system: Human betaherpesvirus 5; test: Antiviral activity against human cytomegalovirus Davis infected in NHDF assessed as inhibition of virus-induced cytopathic effect after 6 to 7 days by giemsa staining; format: functional, organism-based; conditions: Human betaherpesvirus 5, Davis; outline: as §2
[5] = test system: Human betaherpesvirus 5; test: Antiviral activity against 0.003 MOI human cytomegalovirus AD169 infected in NHDF after 7 days by GFP-based fluorescent reduction assay; format: functional, organism-based; conditions: Human betaherpesvirus 5, AD169, NHDF, 168 h
Outline: (§3)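 NHDF cells (1.5 × 10⁴/well) infected with GFP-expressing HCMV AD169 at the stated MOI (range 0.003 to 1 tested). After adsorption the inoculum was replaced, and compound was added in 3-fold serial dilutions, each at least in duplicate. Cells were incubated 7 days at 37°C, then GFP units were read by CCD camera in PBS. EC₅₀ was taken as the % GFPU reduction versus no-drug control. At least triplicate experiments.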

[6] = test system: Human betaherpesvirus 5; test: Antiviral activity against human cytomegalovirus infected in NHDF after 7 days by GFP-based fluorescent reduction assay; format: functional, organism-based; conditions: Human betaherpesvirus 5, NHDF, 168 h
Outline: (§4)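 Fibroblasts of the stated type (1.5 × 10⁴/well) infected with GFP-expressing recombinant AD169 (HCMV-GFP MOI 0.1 or RV-HG MOI 0.2 to 0.5). After adsorption the inoculum was replaced, with 3-fold serial compound dilutions at least in duplicate, and 7 days at 37°C. GFP units were read by CCD camera in PBS. EC₅₀ was derived from GFPU reduction versus untreated infected wells; at least triplicate runs.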

[7] = test system: Human betaherpesvirus 5; test: Antiviral activity against 0.1 MOI human cytomegalovirus AD169 infected in NHDF after 7 days by GFP-based fluorescent reduction assay; format: functional, organism-based; conditions: Human betaherpesvirus 5, AD169, NHDF, 168 h; outline: as §3
[8] = test system: Human betaherpesvirus 5; test: Antiviral activity against ganciclovir-resistant human cytomegalovirus isolate E17251S infected in NHDF assessed as inhibition of virus-induced cytopathic effect after 6 to 7 days by giemsa staining; format: functional, organism-based; conditions: Human betaherpesvirus 5, isolate E17251S; outline: as §1
[9] = test system: Human betaherpesvirus 5; test: Antiviral activity against human cytomegalovirus AD169 infected in NHDF assessed as inhibition of virus-induced cytopathic effect after 6 to 7 days by giemsa staining; format: functional, organism-based; conditions: Human betaherpesvirus 5, AD169, NHDF; outline: as §2
[10] = test system: Human betaherpesvirus 5; test: Antiviral activity against human cytomegalovirus RV-HG infected in NHDF after 7 days by GFP-based fluorescent reduction assay; format: functional, organism-based; conditions: Human betaherpesvirus 5, RV-HG, 168 h
Outline: (§5)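 Incubated 7 days at 37°C, medium swapped for PBS, GFP units read by CCD-camera fluorescence imager. EC50/EC90 from % GFPU reduction versus untreated infected wells by nonlinear regression; at least triplicate experiments.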

[11] = test system: Human betaherpesvirus 5; test: Antiviral activity against human cytomegalovirus AD169 infected in NHDF assessed as inhibition of virus replication at 50 nM measured after 24 to 72 hrs of compound wash by fluorescence assay; format: functional, organism-based
[12] = test system: Human betaherpesvirus 5; test: Antiviral activity against human cytomegalovirus AD169 infected in NHDF at 10 times EC50 treated postinfection and measured after 7 days by GFP-based fluorescent reduction assay
[13] = test system: Human betaherpesvirus 5; test: Antiviral activity against human cytomegalovirus AD169 infected in NHDF after 7 days by GFP-based fluorescent reduction assay; format: functional, organism-based; conditions: Human betaherpesvirus 5, AD169, NHDF, 168 h; outline: as §5
[14] = test system: Human betaherpesvirus 5; test: Antiviral activity against 0.3 MOI human cytomegalovirus AD169 infected in NHDF after 7 days by GFP-based fluorescent reduction assay; format: functional, organism-based; conditions: Human betaherpesvirus 5, AD169, NHDF, 168 h; outline: as §3
[15] = test system: Human betaherpesvirus 5; test: Antiviral activity against human cytomegalovirus infected in human HS27 cells after 7 days by GFP-based fluorescent reduction assay; format: functional, organism-based; conditions: Human betaherpesvirus 5, HS27, 168 h
Outline: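 GFP reduction assay run in HS27 foreskin fibroblasts instead of NHDF, infected with AD169-GFP; compounds in 3-fold serial dilutions, 7 days at 37°C, GFP units read by camera-based fluorescence detector after PBS exchange. EC50 from % GFPU reduction versus drug-free infected control; at least triplicate experiments.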

[16] = test system: Human betaherpesvirus 5; test: Antiviral activity against 0.01 MOI human cytomegalovirus AD169 infected in NHDF after 7 days by GFP-based fluorescent reduction assay; conditions: Human betaherpesvirus 5, AD169, NHDF, 168 h
[17] = test system: Human betaherpesvirus 5; test: Antiviral activity against 0.03 MOI human cytomegalovirus AD169 infected in NHDF after 7 days by GFP-based fluorescent reduction assay; format: functional, organism-based; conditions: Human betaherpesvirus 5, AD169, NHDF, 168 h; outline: as §3
[18] = test system: Human betaherpesvirus 5; test: Antiviral activity against human cytomegalovirus AD169 infected in NHDF at 20 uM treated after 33 hrs postinfection measured after 7 days by GFP-based fluorescent reduction assay; format: functional, organism-based
[19] = test system: Human betaherpesvirus 5; test: Antiviral activity against human cytomegalovirus infected in NHLF after 7 days by GFP-based fluorescent reduction assay; format: functional, organism-based; conditions: Human betaherpesvirus 5, 168 h; outline: as §4
[20] = test system: Human betaherpesvirus 5; test: Antiviral activity against 1 MOI human cytomegalovirus AD169 infected in NHDF after 7 days by GFP-based fluorescent reduction assay; format: functional, organism-based; conditions: Human betaherpesvirus 5, AD169, NHDF, 168 h
Outline: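 NHDF cells (1.5 × 10⁴/well) infected with GFP-expressing HCMV AD169 at increasing MOI (0.003 to 1); after adsorption inoculum replaced, compound added in serial 3-fold dilutions, at least duplicate. 7 days at 37°C, medium swapped for PBS, GFP units read by CCD camera. EC₅₀ = 50% GFPU reduction versus no-drug virus control by nonlinear regression; at least triplicate experiments.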

[21] = test system: Human betaherpesvirus 5; test: Antiviral activity against ganciclovir-resistant human cytomegalovirus isolate 1947R infected in NHDF assessed as inhibition of virus-induced cytopathic effect after 6 to 7 days by giemsa staining; format: functional, organism-based; conditions: Human betaherpesvirus 5, isolate 1947R; outline: as §1
[22] = test system: Human betaherpesvirus 5; test: Antiviral activity against human cytomegalovirus AD169 infected in NHDF assessed as inhibition of virus replication at 20 uM after 96 hrs by fluorescence assay; format: functional, organism-based
[23] = test system: Human betaherpesvirus 5; test: Antiviral activity against human cytomegalovirus infected in HEL299 cells after 7 days by GFP-based fluorescent reduction assay; format: functional, organism-based; conditions: Human betaherpesvirus 5, HEL 299, 168 h; outline: as §4
[24] = Cytotoxicity against NHDF infected with human cytomegalovirus after 7 days by alamar blue assay; format: cell-based; conditions: NHDF cells infected with human cytomegalovirus
Outline: (§6)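 Fibroblasts seeded at 1.5 × 10⁴/well, incubated overnight, then given drug in 3-fold serial dilutions from 0.33 mM (DMSO constant 0.66%). After 7 days, alamarBlue added and fluorescence read; signal as % of untreated cell controls versus log concentration; CC50 from dose-response curves. At least three experiments with duplicates.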

[25] = Selectivity index, ratio of CC50 for human MRC5 cells to EC50 for human cytomegalovirus infected in human MRC5 cells; format: toxicity, cell-based; conditions: MRC5 cells infected with human cytomegalovirus, read-out: Selectivity Index
Outline: (§7)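 SI = CC₅₀/EC₅₀ in the same fibroblast type. EC₅₀: GFP-expressing HCMV AD169, 3-fold dilutions, 7 days at 37°C, GFP units by CCD camera. CC₅₀ run in parallel: 1.5 × 10⁴ cells/well overnight, 3-fold dilutions from 0.33 mM (DMSO constant 0.66%), 7 days, alamarBlue fluorescence as % of untreated cells; ≥3 runs in duplicate.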

[26] = Cytotoxicity against human HS27 cells infected with human cytomegalovirus after 7 days by alamar blue assay; format: cell-based; outline: as §6
[27] = Selectivity index, ratio of CC50 for HEL299 cells to EC50 for human cytomegalovirus infected in HEL299 cells; format: toxicity, cell-based, HEL 299; conditions: read-out: Selectivity Index; outline: as §7
[28] = Cytotoxicity against HLF infected with human cytomegalovirus after 7 days by alamar blue assay; conditions: HLF cells infected with human cytomegalovirus; outline: as §6
[29] = Cytotoxicity against HEL299 cells infected with human cytomegalovirus after 7 days by alamar blue assay; format: cell-based, HEL 299; outline: as §6
[30] = Selectivity index, ratio of CC50 for human HS27 cells to EC50 for human cytomegalovirus infected in human HS27 cells; format: toxicity, cell-based; conditions: HS27 cells infected with human cytomegalovirus, read-out: Selectivity Index; outline: as §7
[31] = Cytotoxicity against human MRC5 cells infected with human cytomegalovirus after 7 days by alamar blue assay; format: cell-based; outline: as §6
[32] = test system: Human betaherpesvirus 5; test: Antiviral activity against human cytomegalovirus Davis xenograft mouse model assessed as reduction of viral load administered via oral gavage QD for 9 days measured post last dose; format: functional; conditions: Human betaherpesvirus 5, Davis, 216 h
Outline: (§8)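 NOD SCID mice (18 to 25 g) implanted subcutaneously (dorsoscapular) with Gelfoam sponges seeded with 1 × 10⁶ NHDF cells infected with strain Davis (MOI 0.03), bFGF-treated. From 4 h post-transplant, dosed orally by gavage once daily for 9 days in 2% DMSO/0.5% methylcellulose-PBS, 10 ml/kg. Implants then collagenase-digested; recovered cells titrated by plaque assay on NHDF (PFU/ml).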

[33] = test system: Human betaherpesvirus 5; test: Antiviral activity against human cytomegalovirus Davis xenograft mouse model assessed as reduction of viral load at 10 to 100 mg/kg, po QD for 9 days measured post last dose; format: functional, organism-based; outline: as §8
[34] = test system: Human betaherpesvirus 5; test: Antiviral activity against human cytomegalovirus AD169 infected in NHDF at 11 uM treated after 57 hrs postinfection measured after 7 days by GFP-based fluorescent reduction assay; format: functional, organism-based

Nc1nc2c(ncn2COC(CO)CO)c(=O)[nH]1 [GANCICLOVIR]
EC50 [1]: 1100 nM
EC50 [2]: 12000 nM
EC50 [3]: 5000 nM
EC50 [4]: 2700 nM
EC50 [5]: 990 nM
EC50 [6]: 1910 nM
EC50 [7]: 2210 nM
EC50 [8]: 14000 nM
EC50 [9]: 4300 nM
EC50 [10]: 2330 nM
EC90 [10]: 18300 nM
Activity [11]: Active
Activity [12]: Active
EC50 [13]: 1730 nM
EC90 [13]: 10700 nM
EC50 [14]: 6510 nM
EC50 [15]: 320 nM
EC50 [16]: 680 nM
EC50 [17]: 1740 nM
Activity [18]: Active
EC50 [19]: 2070 nM
EC50 [20]: 5260 nM
EC50 [21]: 15000 nM
Activity [22]: Active
EC50 [23]: 2390 nM

Nc1nc(O)c2ncn(COC(CO)CO)c2n1 [GANCICLOVIR]
CC50 at 168 h [24]: > 333000 nM
selectivity ratio [25]: > 202
CC50 at 168 h [26]: > 333000 nM
selectivity ratio [27]: > 139
CC50 at 168 h [28]: > 333000 nM
CC50 at 168 h [29]: > 333000 nM
selectivity ratio [30]: > 1040
CC50 at 168 h [31]: > 333000 nM

CC(C)[C@H](N)C(=O)OCC(CO)OCn1cnc2c(=O)[nH]c(N)nc21 (stereo partly drawn) [VALGANCICLOVIR]
ED50 [32]: 16 mg/kg/day
ED90 [32]: > 100 mg/kg/day
inhibition [33]: Active

CN(C)c1cccc2c(S(=O)(=O)Nc3ccc(NC(=O)C(C)(C)CO)cc3)cccc12
Activity [12]: Active
Activity [34]: inactive
